Results on ten compounds are retold here after ChEMBL document CHEMBL1153005, “Synthesis and biological evaluation of curcumin-like diarylpentanoid analogues for anti-inflammatory, antioxidant and anti-tyrosinase activities” (Eur J Med Chem, 2009).

A word on the IC50: it is the concentration needed to halve the response being measured.

Data set [1] relates to RAW264.7. The experiment in a line: Antiinflammatory activity in mouse RAW264.7 cells assessed as inhibition of IFN-gamma/LPS-stimulated nitric oxide production after 17 to 20 hrs by Griess assay. The data set is classed as functional, cell-based. The procedure, abridged: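 RAW 264.7 cells were grown in DMEM with 10% FBS and 1% penicillin/streptomycin (5% CO₂, 37 °C). At 80–90% confluency they were scraped and seeded at 5 × 10⁴ cells/well. Nitrite was measured by Griess assay, and % NO inhibition was taken relative to the IFN-γ/LPS control. Results are the mean ± S.E.M. of three experiments; IC₅₀ values were computed from these.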
For orientation: Nitrite, measured by Griess reagent, commonly stands in for NO production.

A short description of data set [2]: Antioxidant activity assessed as nitric oxide scavenging activity after 60 min by Griess assay. It is filed as functional. In short, it runs like this:
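Sodium nitroprusside (10 mM) was incubated alone or with test compounds (7.81–500) for 60 min under light exposure. Nitrite in the mixture was measured by Griess assay, and % NO scavenging was calculated from OD versus the control. Results are the mean ± S.E.M. of three runs; IC₅₀ values were calculated.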

For another data set, the target named is T1, Tyrosinase (Homo sapiens, UniProt P14679).
T1 sequence (P14679 whole entry): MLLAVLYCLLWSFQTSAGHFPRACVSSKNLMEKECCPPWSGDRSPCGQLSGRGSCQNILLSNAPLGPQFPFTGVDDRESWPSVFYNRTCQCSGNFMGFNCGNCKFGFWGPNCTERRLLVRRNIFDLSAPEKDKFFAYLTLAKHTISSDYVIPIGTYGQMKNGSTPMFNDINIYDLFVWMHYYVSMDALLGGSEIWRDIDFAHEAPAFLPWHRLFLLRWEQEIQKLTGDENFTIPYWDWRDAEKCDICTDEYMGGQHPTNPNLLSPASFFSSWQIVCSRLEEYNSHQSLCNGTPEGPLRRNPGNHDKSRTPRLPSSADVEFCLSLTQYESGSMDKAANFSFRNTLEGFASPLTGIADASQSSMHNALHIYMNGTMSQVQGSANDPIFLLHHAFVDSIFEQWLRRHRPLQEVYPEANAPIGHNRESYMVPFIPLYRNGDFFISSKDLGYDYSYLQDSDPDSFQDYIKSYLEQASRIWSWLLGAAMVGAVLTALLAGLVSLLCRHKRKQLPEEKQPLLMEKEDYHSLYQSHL
Nature of the data set: Inhibition of tyrosinase.

Data set [3] has as its system Radical scavenging activity. Nature of the data set: Antioxidant activity assessed as DPPH free radical scavenging activity after 30 mins. It is filed as functional. In short, it runs like this:
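Compound stocks were made in 100% DMSO and serially diluted from 7.81 to 500. DPPH (1 mg/ml in methanol) was added, and plates were shaken gently and kept in the dark for 30 min. Absorbance was read at 517 nm, and % scavenging was calculated versus the control. Results are the mean ± S.E.M. of three runs; IC₅₀ values were calculated.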
(DPPH is a stable violet radical that fades when it is reduced.)

Data set [4] is described as follows: Cytotoxicity against HEMn cells. The data set is classed as cell-based. To be noted: human.
In data set [5] the test system is RAW264.7. The experiment in a line: Cytotoxicity against IFN-gamma/LPS-stimulated mouse RAW264.7 cells assessed as cell viability at 50 uM after 17 to 20 hrs by MTT assay. The data set is classed as cell-based. To be noted: raw264.7, 50 µM. The procedure, abridged:
(§1)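 RAW 264.7 cells were cultured and seeded as for the NO assay. In the MTT read-out, cells were incubated for 4 h at 37 °C under 5% CO₂. Formazan was dissolved in DMSO and absorbance read at 570 nm. Viability (%) = OD sample / OD control × 100. Results are the mean ± S.E.M. of three experiments.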
(In general: Formazan colour is commonly taken as a measure of viable cells.)

Data set [6] relates to RAW264.7. The experiment in a line: Cytotoxicity against IFN-gamma/LPS-stimulated mouse RAW264.7 cells assessed as cell viability at 25 uM after 17 to 20 hrs by MTT assay. The data set is classed as cell-based. To be noted: raw264.7, 25 µM. The procedure, abridged: as §1
The mark [7] stands for this setting: Mus musculus, RAW264.7, read-out: IC50.

Where only a bound is given, the exact number is not on record here.

As to `COC(=O)[C@@H](N)CCCNC(=N)N[N+](=O)[O-]` [L-NAME], in the data set on RAW264.7 [1] (setting [7]), the IC50 was 27.1 µM.
Take `COc1cc(/C=C/C(=O)/C=C/c2ccc(O)c(OC)c2)ccc1O`: the IC50 in data set [2] (read-out: IC50) is greater than 500 µM; at Tyrosinase (read-out: IC50), greater than 250 µM; in data set [3] (read-out: IC50), 257 µM; with RAW264.7 [1] (raw264.7), “Not Active”.
Turning to `COc1ccc(/C=C/C(=O)/C=C/c2ccc(OC)cc2F)c(F)c1`, the IC50 entry is “Not Active” in data set [2], greater than 250 µM at Tyrosinase (read-out: IC50), “Not Active” in data set [3] and 33.1 µM in the data set on RAW264.7 [1] (setting [7]).
In the case of `O=c1c(O)c(-c2ccc(O)c(O)c2)oc2cc(O)cc(O)c12` [QUERCETIN], the IC50 result is “Not Active” in data set [2] and 41.8 µM in data set [3] (read-out: IC50).
As for `O=C(/C=C/c1ccc(F)cc1)/C=C/c1ccc(F)cc1`, the IC50 result in data set [2] is “Not Active”; at Tyrosinase (read-out: IC50), greater than 250 µM; in data set [3], “Not Active”; in the data set on RAW264.7 [1] (raw264.7), “Not Active”.
In the case of `O=C(/C=C/c1ccc(O)cc1)/C=C/c1ccc(O)cc1`, the IC50 was greater than 500 µM in data set [2] (read-out: IC50), 79 µM on Tyrosinase (read-out: IC50), greater than 500 µM in data set [3] (read-out: IC50) and “Not Active” with RAW264.7 [1] (raw264.7). Besides, the Activity entry in data set [4] was “Toxic”.
Turning to `COc1ccc(OC)c(/C=C/C(=O)/C=C/c2cc(OC)ccc2OC)c1`, the IC50 result is “Not Active” in data set [2], “Not Active” on Tyrosinase, “Not Active” in data set [3] and 13.6 µM in the data set with RAW264.7 [1] (setting [7]). For the same compound, the Activity entry in the data set with RAW264.7 [5] was “Toxic”.
With `O=C(/C=C/c1ccccc1O)/C=C/c1ccccc1O`, the IC50 in data set [2] (read-out: IC50) was greater than 500 µM; against Tyrosinase, “Not Active”; in data set [3] (read-out: IC50), greater than 500 µM; in the data set on RAW264.7 [1] (setting [7]) it was 10.2 µM. The Activity entry in the data set on RAW264.7 [5] and in the data set on RAW264.7 [6] was “Toxic” throughout.
`COc1cc(/C=C/C(=O)CC(=O)/C=C/c2ccc(O)c(OC)c2)ccc1O` [CURCUMIN]: the concentration for half-maximal inhibition (IC50) in data set [2] (read-out: IC50) was greater than 500 µM; at Tyrosinase, “Not Active”; in data set [3] (read-out: IC50) it was 110 µM; in the data set on RAW264.7 [1] (setting [7]), 20.4 µM.
In the case of `CC1(C)N([O])C(c2ccccc2)=[N+]([O-])C1(C)C`, the IC50 in data set [2] (read-out: IC50) was 0.57 µM.
